What was measured:
[1] = Permeability across apical to basolateral side in human Caco2 cells measured up to 2 hrs by LC/MS/MS analysis; assay type: ADME, cell-based; settings: Caco-2, read-out: permeability
Procedure, shortened: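 Caco-2 cells seeded at 1-2 x 10^5 cells/cm2 on 0.4 µm PET filter inserts, cultured 10 to 25 days. Compound in HTP-4 buffer applied to apical donor side; donor sampled at start and end, receiver sampled over up to 2 h; quantified by LC/MS/MS. Duplicate 6-timepoint (0 to 2 h).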

[2] = Oral bioavailability in dog at 10 mg/kg; assay type: ADME, organism-based, Canis lupus familiaris; settings: in vivo
Procedure, shortened: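 iv 1 mg/kg in 70 % PEG; po 10 mg/kg as suspension in 0.5 % methyl cellulose/0.015 % Tween. Blood sampled at 11 timepoints (0, 5, 15, 30 min, 1, 2, 4, 6, 8, 12, 24 h) per dose; mean of n = 3. Clearance expressed as percent of hepatic blood flow.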

[3] = target: Prostaglandin G/H synthase 1 (Homo sapiens) (UniProt P23219); assay: Inhibition of cyclooxygenase-1 (unknown origin) at 10 uM relative to control
Chain of Prostaglandin G/H synthase 1 (Homo sapiens) (P23219 whole entry): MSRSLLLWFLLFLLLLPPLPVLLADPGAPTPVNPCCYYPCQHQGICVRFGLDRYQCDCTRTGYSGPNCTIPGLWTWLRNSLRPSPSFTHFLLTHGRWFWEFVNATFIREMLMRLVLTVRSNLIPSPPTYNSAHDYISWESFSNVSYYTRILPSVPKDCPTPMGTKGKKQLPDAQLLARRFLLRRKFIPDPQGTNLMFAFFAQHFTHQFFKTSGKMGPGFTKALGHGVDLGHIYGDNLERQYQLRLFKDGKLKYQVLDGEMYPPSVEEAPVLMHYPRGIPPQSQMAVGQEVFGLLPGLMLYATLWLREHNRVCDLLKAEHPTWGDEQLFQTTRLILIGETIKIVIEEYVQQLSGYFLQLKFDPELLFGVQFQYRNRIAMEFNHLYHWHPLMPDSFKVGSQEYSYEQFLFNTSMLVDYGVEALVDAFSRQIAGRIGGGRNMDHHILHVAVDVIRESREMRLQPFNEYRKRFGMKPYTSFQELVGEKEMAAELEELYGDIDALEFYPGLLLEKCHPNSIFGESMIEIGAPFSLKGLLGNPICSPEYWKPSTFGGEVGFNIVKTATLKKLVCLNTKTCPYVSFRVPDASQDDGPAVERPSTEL

Papp A→B at 2 h [1]: 340 nm/s
bioavailability [2]: 58%
inhibition [3]: < 50%
Compound: CN(C)C(=O)Cn1cc(-c2nc([C@@](C)(c3ccc(-c4cnc(N)nc4)cc3)C3CC3)no2)cn1 [BI 665915]
